# Test results as given in ChEMBL document CHEMBL4020840, “Synthesis and Biological Evaluation of Selenium-Containing 4-Anilinoquinazoline Derivatives as Novel Antimitotic Agents” (J Med Chem, 2018).
# pIC50: −log10 of the molar value.
# System: A549
# Assay: Growth inhibition of human A549 cells after 48 hrs by MTT assay
# Type: functional, cell-based
# Conditions: A549, 48 h
row,Structure (SMILES),pIC50
1,[2H]C([2H])([2H])c1nc(N(C)c2ccc([Se]C#N)cc2)c2ccccc2n1,8.15
2,CN(c1ccc([Se]C#N)cc1)c1nc(C2CC2)nc2ccccc12,7.92
3,C[Se]c1ccc(N(C)c2nc(C)nc3ccccc23)cc1C,8.70
4,Cc1nc(N(C)c2ccc([Se]C#N)c(Cl)c2)c2ccccc2n1,8.15

# The remaining lines, values ahead:
row,pIC50,Structure (SMILES)
1,8.52,COc1ccc(N(C)c2nc(C)nc3ccccc23)cc1 [VERUBULIN]
2,6.31,COc1ccc(N(C)c2nc(C)nc3ccccc23)cc1C(=O)OCCCCCC[Se]C#N
3,6.60,COc1ccc(N(C)c2nc(C)nc3ccccc23)cc1C(=O)OCCC[Se]C#N
4,6.81,COc1ccc(N(C)c2nc(C)nc3ccccc23)cc1C(=O)OCCCC[Se]C#N
5,6.91,COc1ccc(N(C)c2nc(C)nc3ccccc23)cc1OCCN

# System: BJ
# Assay: Antiproliferative activity against human BJ cells after 48 hrs by MTT assay
# Type: cell-based
# Conditions: not given
# In short: (§1)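 MTT assay: log-phase cells plated at 5 × 10³/well for 24 h, then exposed to a range of test concentrations for 48 h. MTT (5 mg/mL) added for 4 h, formazan dissolved in DMSO, absorbance read at 570 nm. IC50 is the concentration giving 50% growth inhibition, from dose-response curves; at least three independent experiments, mean ± SE.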
row,Structure (SMILES),pIC50
1,COc1ccc(N(C)c2nc(C)nc3ccccc23)cc1 [VERUBULIN],7.82

# System: not listed separately
# Assay: Growth inhibition of human HepG2/DOX cells after 48 hrs by MTT assay
# Type: functional, cell-based
# Conditions: not given
# In short: as §1
row,Structure (SMILES),pIC50
1,COc1ccc(N(C)c2nc(C)nc3ccccc23)cc1 [VERUBULIN],7.96

# System: RKO
# Assay: Growth inhibition of human RKO cells after 48 hrs by MTT assay
# Type: functional, cell-based
# Conditions: not given
# In short: as §1
row,Structure (SMILES),pIC50
1,[2H]C([2H])([2H])c1nc(N(C)c2ccc([Se]C#N)cc2)c2ccccc2n1,7.96
2,COc1ccc(N(C)c2nc(C)nc3ccccc23)cc1 [VERUBULIN],8.52
3,COc1ccc(N(C)c2nc(C)nc3ccccc23)cc1C(=O)OCCCCCC[Se]C#N,5.70
4,COc1ccc(N(C)c2nc(C)nc3ccccc23)cc1C(=O)OCCC[Se]C#N,5.94
5,CN(c1ccc([Se]C#N)cc1)c1nc(C2CC2)nc2ccccc12,7.29
6,C[Se]c1ccc(N(C)c2nc(C)nc3ccccc23)cc1C,8.10
7,Cc1nc(N(C)c2ccc([Se]C#N)c(Cl)c2)c2ccccc2n1,7.96
8,COc1ccc(N(C)c2nc(C)nc3ccccc23)cc1C(=O)OCCCC[Se]C#N,5.99
9,COc1ccc(N(C)c2nc(C)nc3ccccc23)cc1OCCN,6.46

# System: HCT-116
# Assay: Growth inhibition of human HCT116 cells after 48 hrs by MTT assay
# Type: functional, cell-based
# Conditions: HCT-116, 48 h
# In short: as §1
row,Structure (SMILES),pIC50
1,[2H]C([2H])([2H])c1nc(N(C)c2ccc([Se]C#N)cc2)c2ccccc2n1,8.00
2,CN(c1ccc([Se]C#N)cc1)c1nc(C2CC2)nc2ccccc12,7.21
3,C[Se]c1ccc(N(C)c2nc(C)nc3ccccc23)cc1C,8.52
4,Cc1nc(N(C)c2ccc([Se]C#N)c(Cl)c2)c2ccccc2n1,7.92

# The next lines start with the values.
row,pIC50,Structure (SMILES)
1,8.40,COc1ccc(N(C)c2nc(C)nc3ccccc23)cc1 [VERUBULIN]
2,5.70,COc1ccc(N(C)c2nc(C)nc3ccccc23)cc1C(=O)OCCCCCC[Se]C#N
3,6.14,COc1ccc(N(C)c2nc(C)nc3ccccc23)cc1C(=O)OCCC[Se]C#N
4,6.18,COc1ccc(N(C)c2nc(C)nc3ccccc23)cc1C(=O)OCCCC[Se]C#N
5,6.70,COc1ccc(N(C)c2nc(C)nc3ccccc23)cc1OCCN

# System: not listed separately
# Assay: Selectivity index, ratio of IC50 for HLF to IC50 for human A549 cells
# Conditions: not given
# In short: (§2)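 MTT assay in normal cells and A549: seeding at 5 × 10³ cells/well for 24 h, 48 h compound exposure, then 5 mg/mL MTT for 4 h, DMSO solubilisation and absorbance at 570 nm. IC50 values came from dose–response curves of at least three independent experiments. Selectivity ratio = IC50 in normal cells / IC50 in A549.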
row,Structure (SMILES),Ratio IC50
1,COc1ccc(N(C)c2nc(C)nc3ccccc23)cc1 [VERUBULIN],9

# System: L02
# Assay: Antiproliferative activity against human LO2 cells after 48 hrs by MTT assay
# Type: cell-based
# Conditions: L02, 48 h
# In short: as §1
row,Structure (SMILES),pIC50
1,COc1ccc(N(C)c2nc(C)nc3ccccc23)cc1 [VERUBULIN],7.89

# System: MDA-MB-231
# Assay: Growth inhibition of human MDA-MB-231 cells after 48 hrs by MTT assay
# Type: functional, cell-based
# Conditions: MDA-MB-231, 48 h
# In short: as §1
row,Structure (SMILES),pIC50
1,[2H]C([2H])([2H])c1nc(N(C)c2ccc([Se]C#N)cc2)c2ccccc2n1,7.96
2,CN(c1ccc([Se]C#N)cc1)c1nc(C2CC2)nc2ccccc12,7.54
3,C[Se]c1ccc(N(C)c2nc(C)nc3ccccc23)cc1C,8.15
4,Cc1nc(N(C)c2ccc([Se]C#N)c(Cl)c2)c2ccccc2n1,8.05

# Results, then the compound that gave them:
row,pIC50,Structure (SMILES)
1,8.10,COc1ccc(N(C)c2nc(C)nc3ccccc23)cc1 [VERUBULIN]
2,5.66,COc1ccc(N(C)c2nc(C)nc3ccccc23)cc1C(=O)OCCCCCC[Se]C#N
3,5.93,COc1ccc(N(C)c2nc(C)nc3ccccc23)cc1C(=O)OCCC[Se]C#N
4,6.26,COc1ccc(N(C)c2nc(C)nc3ccccc23)cc1C(=O)OCCCC[Se]C#N
5,6.17,COc1ccc(N(C)c2nc(C)nc3ccccc23)cc1OCCN

# System: not listed separately
# Assay: Antiproliferative activity against HLF after 48 hrs by MTT assay
# Type: cell-based
# Conditions: Homo sapiens
# In short: as §1
row,Structure (SMILES),pIC50
1,COc1ccc(N(C)c2nc(C)nc3ccccc23)cc1 [VERUBULIN],7.74

# System: A549/CDDP
# Assay: Growth inhibition of human A549/CDDP cells after 48 hrs by MTT assay
# Type: functional, cell-based
# Conditions: not given
# In short: as §1
row,pIC50,Structure (SMILES)
1,8.05,COc1ccc(N(C)c2nc(C)nc3ccccc23)cc1 [VERUBULIN]

# System: MGC-803
# Assay: Antiproliferative activity against human MGC803 cells after 48 hrs by MTT assay
# Type: functional, cell-based
# Conditions: MGC-803, 48 h
# In short: as §1
row,pIC50,Structure (SMILES)
1,8.10,COc1ccc(N(C)c2nc(C)nc3ccccc23)cc1 [VERUBULIN]

# System: not listed separately
# Assay: Selectivity index, ratio of IC50 for human LO2 cells to IC50 for human A549 cells
# Type: functional
# Conditions: not given
# In short: as §2
row,Structure (SMILES),Ratio IC50
1,COc1ccc(N(C)c2nc(C)nc3ccccc23)cc1 [VERUBULIN],6.5

# System: LoVo
# Assay: Growth inhibition of human LoVo cells after 48 hrs by MTT assay
# Type: functional, cell-based
# Conditions: not given
# In short: as §1
row,Structure (SMILES),pIC50
1,[2H]C([2H])([2H])c1nc(N(C)c2ccc([Se]C#N)cc2)c2ccccc2n1,7.85
2,CN(c1ccc([Se]C#N)cc1)c1nc(C2CC2)nc2ccccc12,7.96
3,C[Se]c1ccc(N(C)c2nc(C)nc3ccccc23)cc1C,8.05
4,Cc1nc(N(C)c2ccc([Se]C#N)c(Cl)c2)c2ccccc2n1,7.92

# Now from value to compound:
row,pIC50,Structure (SMILES)
1,8.10,COc1ccc(N(C)c2nc(C)nc3ccccc23)cc1 [VERUBULIN]
2,5.98,COc1ccc(N(C)c2nc(C)nc3ccccc23)cc1C(=O)OCCCCCC[Se]C#N
3,6.07,COc1ccc(N(C)c2nc(C)nc3ccccc23)cc1C(=O)OCCC[Se]C#N
4,5.97,COc1ccc(N(C)c2nc(C)nc3ccccc23)cc1C(=O)OCCCC[Se]C#N
5,6.38,COc1ccc(N(C)c2nc(C)nc3ccccc23)cc1OCCN

# System: MCF7
# Assay: Antiproliferative activity against human MCF7 cells after 48 hrs by MTT assay
# Type: functional, cell-based
# Conditions: MCF7, 48 h
# In short: as §1
row,pIC50,Structure (SMILES)
1,7.96,COc1ccc(N(C)c2nc(C)nc3ccccc23)cc1 [VERUBULIN]

# System: not listed separately
# Assay: Inhibition of porcine brain tubulin polymerization measured every 60 secs for 90 mins by DAPI staining based fluorescence assay
# Design: species or system Sus scrofa
# Conditions: not given
# In short: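 Purified tubulin was tested in a kit assay. Final buffer: 80 mM PIPES sesquisodium (pH 6.9), 2.0 mM MgCl₂, 0.5 mM EGTA, 1 mM GTP, 10.2% glycerol. Compound (0.1–10 μM) was prewarmed at 37 °C for 1 min before tubulin was added. DAPI reporter fluorescence (ex 340 / em 410 nm) was read every 60 s for 90 min. Area under the curve gave percent inhibition versus control and the IC50.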
row,pIC50,Structure (SMILES)
1,5.56,COc1ccc(N(C)c2nc(C)nc3ccccc23)cc1 [VERUBULIN]

# System: HepG2
# Assay: Growth inhibition of human HepG2 cells after 48 hrs by MTT assay
# Type: functional, cell-based
# Conditions: HepG2, 48 h
# In short: as §1
row,Structure (SMILES),pIC50
1,[2H]C([2H])([2H])c1nc(N(C)c2ccc([Se]C#N)cc2)c2ccccc2n1,7.68
2,CN(c1ccc([Se]C#N)cc1)c1nc(C2CC2)nc2ccccc12,7.39
3,C[Se]c1ccc(N(C)c2nc(C)nc3ccccc23)cc1C,8.22
4,Cc1nc(N(C)c2ccc([Se]C#N)c(Cl)c2)c2ccccc2n1,7.92

# Second part, the compound after the results:
row,pIC50,Structure (SMILES)
1,8.30,COc1ccc(N(C)c2nc(C)nc3ccccc23)cc1 [VERUBULIN]
2,5.58,COc1ccc(N(C)c2nc(C)nc3ccccc23)cc1C(=O)OCCCCCC[Se]C#N
3,6.47,COc1ccc(N(C)c2nc(C)nc3ccccc23)cc1C(=O)OCCC[Se]C#N
4,6.01,COc1ccc(N(C)c2nc(C)nc3ccccc23)cc1C(=O)OCCCC[Se]C#N
5,6.46,COc1ccc(N(C)c2nc(C)nc3ccccc23)cc1OCCN

# System: not listed separately
# Assay: Selectivity index, ratio of IC50 for human BJ cells to IC50 for human A549 cells
# Type: functional
# Conditions: not given
# In short: as §2
row,Structure (SMILES),Ratio IC50
1,COc1ccc(N(C)c2nc(C)nc3ccccc23)cc1 [VERUBULIN],7.5

# System: not listed separately
# Assay: Resistance factor, ratio of IC50 for human A549/CDDP cells to IC50 for human A549 cells
# Type: functional
# Conditions: not given
# In short: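 MTT assay: log-phase cells were seeded at 5 × 10³/well for 24 h, then exposed to a concentration series for 48 h. MTT (5 mg/mL) was added for 4 h, formazan was dissolved in DMSO, and A570 was read. IC50 values came from dose–response curves of at least three independent experiments. Resistance factor = IC50 in the resistant line / IC50 in the parental sensitive line.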
row,Structure (SMILES),Ratio IC50
1,COc1ccc(N(C)c2nc(C)nc3ccccc23)cc1 [VERUBULIN],3

# System: HeLa
# Assay: Antiproliferative activity against human HeLa cells after 48 hrs by MTT assay
# Type: functional, cell-based
# Conditions: not given
# In short: as §1
row,pIC50,Structure (SMILES)
1,8.30,COc1ccc(N(C)c2nc(C)nc3ccccc23)cc1 [VERUBULIN]
